From ChEMBL document CHEMBL1142097, “EthA, a common activator of thiocarbamide-containing drugs acting on different mycobacterial targets” (Antimicrob Agents Chemother, 2007) come the findings set out here.

Converted amounts (≈) assume the structure as drawn. The source made the active and inactive calls. No cut-off for these calls is given here.

For test [1], the system named is Mycobacterium tuberculosis. The test is described as follows: Inhibition of oleic acid synthesis in Mycobacterium bovis BCG NCTC 5692 assessed as incorporation of [2-14C]acetate. It is filed as functional, organism-based. To be noted: variant bovis BCG. The gist of the method:
(§1)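 Mid-log cultures in Sauton medium exposed to graded drug concentrations (μg/ml) for 16 h at 37°C, then pulsed with 1 μCi/ml [2-14C]acetate for 8 h at 37°C. Cells PBS-washed, hydrolysed with 15% tetrabutylammonium hydroxide at 100°C overnight, methylated with CH3I in CH2Cl2; fatty and mycolic acid methyl esters resolved by TLC and autoradiographed.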

Test [2] concerns Mycobacterium tuberculosis. The experiment in a line: Inhibition of oleic acid synthesis in Mycobacterium bovis BCG NCTC 5692 with ethR-knockout mutant assessed as incorporation of [2-14C]acetate. The class given is functional, organism-based. The settings on record: variant bovis BCG. In outline: as §1
Test [3] relates to Mycobacterium tuberculosis. The experiment in a line: Inhibition of mycolic acid synthesis in Mycobacterium bovis BCG NCTC 5692 assessed as incorporation of [2-14C]acetate. The settings on record: variant bovis BCG. It is filed as functional, organism-based. In outline: as §1
The test system of test [4] is Mycobacterium tuberculosis. The test is described as follows: Antimycobacterial activity against Mycobacterium bovis BCG NCTC 5692. It is filed as functional. To be noted: Mycobacterium tuberculosis variant bovis BCG. The gist of the method:
(§2)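 Agar MIC on Middlebrook 7H9 or 7H11 with OADC (ADC substituted for isoxyl-type drugs) plus graded drug levels; serial 10-fold dilutions of actively growing culture plated, incubated 37°C for 10–14 days; MIC = lowest concentration blocking 99% of growth. Recombinant Pasteur strains selected with 25 μg/ml kanamycin; ethR::hyg mutant carries a hygromycin-marked transposon in ethR.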

Test [5] has as its system Mycobacterium tuberculosis. The experiment in a line: Antimycobacterial activity against Mycobacterium bovis BCG NCTC 5692 with ethR-knockout mutant. It is filed as functional, variant bovis BCG. The gist of the method: as §2
The nature of test [6]: Antimycobacterial activity against Mycobacterium bovis BCG str. Pasteur 1173P2 overexpressing ethA gene. The class given is functional. The settings on record: Mycobacterium tuberculosis variant bovis BCG. In outline: as §2
The nature of test [7]: Antimycobacterial activity against Mycobacterium bovis BCG str. Pasteur 1173P2 overexpressing ethR gene. It is filed as functional. The settings on record: Mycobacterium tuberculosis variant bovis BCG. In outline: as §2
Test [8] deals with Mycobacterium tuberculosis. The test is described as follows: Inhibition of mycolic acid synthesis in Mycobacterium bovis BCG NCTC 5692 with ethR-knockout mutant assessed as incorporation of [2-14C]acetate. It is filed as functional, organism-based. To be noted: variant bovis BCG. In outline:
as §1

In general, MIC refers to the lowest concentration that inhibits growth of the organism. A high value points to a need for much substance.

Turning to `CC(C)CCOc1ccc(NC(=S)Nc2ccc(OCCC(C)C)cc2)cc1` [TIOCARLIDE], the result in test [1], in test [2] and in test [3] was Active. The MIC in test [4] was found to be 1 µg/mL (≈ 2.5 µM); in test [5] it was 0.5 µg/mL (≈ 1.25 µM); in test [6], 0.1 µg/mL (≈ 0.25 µM); in test [7] it was 0.25 µg/mL (≈ 0.624 µM).

Regarding `CC(C)CCSc1ccc(NC(=S)Nc2ccc(SCCC(C)C)cc2)cc1`, the outcome in test [2] and in test [8] was Active. For the same compound, the MIC in test [4] was found to be 25 µg/mL (≈ 57.8 µM); in test [5] it was 2.5 µg/mL (≈ 5.78 µM); in test [6], 5 µg/mL (≈ 11.6 µM); in test [7], 40 µg/mL (≈ 92.4 µM).

Take `CCc1cc(C(N)=S)ccn1` [ETHIONAMIDE]: the minimum inhibitory concentration (MIC) in test [4] turned out to be 5 µg/mL (≈ 30.1 µM); in test [5], 0.5 µg/mL (≈ 3.01 µM); in test [6], 0.25 µg/mL (≈ 1.5 µM); in test [7], 10 µg/mL (≈ 60.2 µM). In addition, the outcome in test [8] was Active.

Consider `CC(=O)Nc1ccc(/C=N/NC(N)=S)cc1` [AMITHIOZONE], for which the result in test [1] was inactive. For the same compound, the outcome in test [3] and in test [8] was Active. Further, the MIC in test [4] is 2.5 µg/mL (≈ 10.6 µM); in test [5], 0.25 µg/mL (≈ 1.06 µM); in test [6], 0.25 µg/mL (≈ 1.06 µM); in test [7] it was 2.5 µg/mL (≈ 10.6 µM).

In the case of `NC(=S)N/N=C/c1cccnc1` [NICOTHIAZONE], the MIC in test [4] was 25 µg/mL (≈ 139 µM); in test [5] it was 5 µg/mL (≈ 27.7 µM); in test [6], 10 µg/mL (≈ 55.5 µM); in test [7] it was 75 µg/mL (≈ 416 µM).

As for `COc1ccc(/C(C)=N/NC(N)=S)cc1`, the minimal inhibitory concentration (MIC) was 2.5 µg/mL (≈ 11.2 µM) in test [4], 0.25 µg/mL (≈ 1.12 µM) in test [5], 0.25 µg/mL (≈ 1.12 µM) in test [6] and 0.5 µg/mL (≈ 2.24 µM) in test [7].
